How the values were obtained:
[1] = molecular target: T1, 5-hydroxytryptamine receptor 1A (Rattus norvegicus, UniProt P19327); assay: Binding affinity towards 5-hydroxytryptamine 1A receptor in rat cortex using [3H]8-OH-DPAT as a radioligand
T1 sequence (P19327 whole entry): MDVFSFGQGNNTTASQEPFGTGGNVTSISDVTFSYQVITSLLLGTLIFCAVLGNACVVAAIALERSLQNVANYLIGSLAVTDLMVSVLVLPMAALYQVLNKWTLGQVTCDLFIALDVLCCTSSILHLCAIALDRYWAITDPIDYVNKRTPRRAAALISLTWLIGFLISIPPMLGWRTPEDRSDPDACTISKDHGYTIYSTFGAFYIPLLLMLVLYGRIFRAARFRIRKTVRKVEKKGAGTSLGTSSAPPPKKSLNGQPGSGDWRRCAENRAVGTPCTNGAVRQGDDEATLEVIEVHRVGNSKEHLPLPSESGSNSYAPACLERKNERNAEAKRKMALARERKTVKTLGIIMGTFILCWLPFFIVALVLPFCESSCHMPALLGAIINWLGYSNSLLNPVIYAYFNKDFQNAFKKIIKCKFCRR
Summary of the method: (§1)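 Rat tissue membranes, competition against radioligand at 23 °C. Nonspecific binding: 5-HT for 5-HT1A (30 min), (+)-butaclamol for D2 (60 min), phentolamine for α1 (30 min). Tris HCl 50 mM pH 7.4 buffers. Filtration through glass-fibre filters, then scintillation counting. Run in triplicate; IC50 by nonlinear regression; Ki by Cheng–Prusoff; mean pKi of three determinations.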

[2] = molecular target: T2, 5-hydroxytryptamine receptor 1A (Homo sapiens, UniProt P08908); assay: In vitro effective concentration required to inhibit forskolin-stimulated cAMP levels in HA7 cells expressing human 5-HT1A receptor; type: functional, cell-based
T2 sequence (P08908 whole entry): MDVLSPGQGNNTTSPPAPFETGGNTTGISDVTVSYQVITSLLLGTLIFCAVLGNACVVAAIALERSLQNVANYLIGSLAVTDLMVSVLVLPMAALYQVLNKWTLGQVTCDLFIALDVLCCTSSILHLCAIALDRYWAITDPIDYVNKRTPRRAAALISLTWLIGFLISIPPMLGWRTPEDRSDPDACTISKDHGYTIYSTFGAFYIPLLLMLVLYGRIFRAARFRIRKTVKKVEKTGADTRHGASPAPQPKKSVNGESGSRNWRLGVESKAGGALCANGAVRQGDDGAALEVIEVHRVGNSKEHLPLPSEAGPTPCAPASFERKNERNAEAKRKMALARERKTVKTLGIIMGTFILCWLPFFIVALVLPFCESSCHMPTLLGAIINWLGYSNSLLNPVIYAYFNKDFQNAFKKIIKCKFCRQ
Summary of the method: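 HeLa HA7 cells stably expressing human 5-HT1A, at 80–90% confluency, antibiotic-free for 24 h. Preincubated 10 min at RT in DMEM/10 mM Hepes, then drug at 0.1 nM–100 µM with 100 µM forskolin and 100 µM IBMX for 10 min at RT. Stopped with 0.1 N HCl; cAMP by radioimmunoassay as % of forskolin control; pEC50.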

Rattus norvegicus [3] = assay: Induction of lower lip retraction in rat 60 min after administration, effective peroral dose determined in vivo; type: functional; settings: po, 1 h
Summary of the method: (§2)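 Observed in 10 min windows centred 15 and 60 min post-dose, 10 s each minute, scoring lower lip retraction present or absent (0–10).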

Rattus norvegicus [4] = assay: Effective intraperitoneal dose in vivo in rat after 15 mins to induce lower lip retraction; type: functional; settings: ip, 0.25 h; summary of the method: as §2
D(2) dopamine receptor = D(2) dopamine receptor (Rattus norvegicus, UniProt P61169); assay: Binding affinity towards Dopamine receptor D2 in rat striatum using YM-09151-2 as a radioligand; type: tissue-based; summary of the method: as §1
[5] = molecular target: T3, Adrenergic receptor alpha-1 (Rattus norvegicus, UniProt P15823+P23944+P43140); assay: Binding affinity towards Alpha-1 adrenergic receptor using prazosin as a radioligand in rat cortex; summary of the method: as §1
T3 sequence (P15823 whole entry): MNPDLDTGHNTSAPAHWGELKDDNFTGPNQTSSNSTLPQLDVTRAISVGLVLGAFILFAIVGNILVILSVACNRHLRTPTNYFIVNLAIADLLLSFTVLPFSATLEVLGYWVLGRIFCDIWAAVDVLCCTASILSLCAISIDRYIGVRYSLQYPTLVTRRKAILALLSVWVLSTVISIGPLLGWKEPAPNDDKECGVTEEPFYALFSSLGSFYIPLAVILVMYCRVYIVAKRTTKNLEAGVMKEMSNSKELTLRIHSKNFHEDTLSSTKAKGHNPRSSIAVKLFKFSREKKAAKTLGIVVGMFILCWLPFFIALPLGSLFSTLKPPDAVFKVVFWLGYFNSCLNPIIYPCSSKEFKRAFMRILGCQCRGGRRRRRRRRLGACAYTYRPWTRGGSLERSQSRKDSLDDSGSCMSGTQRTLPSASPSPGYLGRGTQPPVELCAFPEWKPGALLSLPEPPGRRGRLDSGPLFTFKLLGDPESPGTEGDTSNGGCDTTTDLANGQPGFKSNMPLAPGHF
T3 sequence (P23944 whole entry): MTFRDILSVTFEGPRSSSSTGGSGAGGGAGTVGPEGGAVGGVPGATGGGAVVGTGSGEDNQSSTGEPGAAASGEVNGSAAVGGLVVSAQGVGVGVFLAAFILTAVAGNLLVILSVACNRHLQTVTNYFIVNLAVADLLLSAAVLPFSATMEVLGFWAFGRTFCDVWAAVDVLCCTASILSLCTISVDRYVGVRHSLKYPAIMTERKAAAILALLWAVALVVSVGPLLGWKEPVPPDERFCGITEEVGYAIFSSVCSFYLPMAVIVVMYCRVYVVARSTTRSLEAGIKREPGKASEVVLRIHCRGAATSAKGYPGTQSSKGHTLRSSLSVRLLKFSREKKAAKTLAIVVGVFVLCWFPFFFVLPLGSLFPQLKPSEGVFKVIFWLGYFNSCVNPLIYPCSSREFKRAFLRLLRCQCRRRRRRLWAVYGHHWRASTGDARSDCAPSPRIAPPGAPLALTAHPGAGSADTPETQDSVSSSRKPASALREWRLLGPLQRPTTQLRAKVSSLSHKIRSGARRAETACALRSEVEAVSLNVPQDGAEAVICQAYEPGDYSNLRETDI
T3 sequence (P43140 whole entry): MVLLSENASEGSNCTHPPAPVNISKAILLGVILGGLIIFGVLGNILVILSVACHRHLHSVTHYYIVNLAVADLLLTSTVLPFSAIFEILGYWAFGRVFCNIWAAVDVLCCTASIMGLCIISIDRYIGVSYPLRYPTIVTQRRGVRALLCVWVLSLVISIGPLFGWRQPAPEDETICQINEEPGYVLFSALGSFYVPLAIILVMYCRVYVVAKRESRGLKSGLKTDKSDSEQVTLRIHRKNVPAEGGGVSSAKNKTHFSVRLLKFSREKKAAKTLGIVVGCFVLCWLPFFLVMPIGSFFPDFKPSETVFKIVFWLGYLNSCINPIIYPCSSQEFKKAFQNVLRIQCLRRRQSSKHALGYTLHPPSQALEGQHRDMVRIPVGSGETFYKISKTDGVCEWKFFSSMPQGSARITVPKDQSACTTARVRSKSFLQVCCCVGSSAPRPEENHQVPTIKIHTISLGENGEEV

Rattus norvegicus [6] = assay: Effective intraperitoneal dose in vivo in rat after 60 mins to induce lower lip retraction; type: functional; settings: ip, 1 h; summary of the method: as §2

D(2) dopamine receptor, sequence (P61169 whole entry): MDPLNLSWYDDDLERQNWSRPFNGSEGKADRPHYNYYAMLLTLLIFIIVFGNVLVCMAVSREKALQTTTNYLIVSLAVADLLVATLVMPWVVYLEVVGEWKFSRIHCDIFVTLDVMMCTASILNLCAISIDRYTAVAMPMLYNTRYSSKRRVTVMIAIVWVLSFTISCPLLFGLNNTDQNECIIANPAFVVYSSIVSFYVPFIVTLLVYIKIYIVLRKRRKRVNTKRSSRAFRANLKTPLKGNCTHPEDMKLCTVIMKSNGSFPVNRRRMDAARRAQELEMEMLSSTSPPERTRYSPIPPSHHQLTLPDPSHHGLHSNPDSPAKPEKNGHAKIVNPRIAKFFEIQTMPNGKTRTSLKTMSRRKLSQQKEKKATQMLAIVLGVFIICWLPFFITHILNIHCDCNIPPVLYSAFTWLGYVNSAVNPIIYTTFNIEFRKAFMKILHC

| Ki [1] [nM] | EC50 [2] [nM] | Ki (D(2) dopamine receptor) [nM] | Log Ki [5] | SMILES | ED50 (Rattus norvegicus [3]) [mg/kg] | ED50 (Rattus norvegicus [4]) [mg/kg] | ED50 (Rattus norvegicus [6]) [mg/kg] |
| --- | --- | --- | --- | --- | --- | --- | --- |
| 30.2 |  |  |  | COC1(CNCc2cccc(-n3cccn3)n2)CCN(C(=O)c2ccc(Cl)c(Cl)c2)CC1 |  |  |  |
| 1.62 | 39.8 |  |  | O=C(c1ccc(Cl)c(Cl)c1)N1CCC(O)(CNCc2cccc(-n3cccn3)n2)CC1 |  |  |  |
|  | 21.9 |  |  | CNc1cccc(CNCC2CCN(C(=O)c3ccc(Cl)c(Cl)c3)CC2)n1 |  |  |  |
| 1.38 | 28.8 |  |  | CCN(CC)c1nc(CNCC2(F)CCN(C(=O)c3ccc(F)c(Cl)c3)CC2)ccc1C | 0.11 | 0.32 |  |
| 9.12 | 309 |  |  | O=C(c1ccc(Cl)c(Cl)c1)N1CCC(CF)(CNCc2cccc(-n3cccn3)n2)CC1 |  |  |  |
|  | 3.02 |  |  | O=C(c1ccc(Cl)c(Cl)c1)N1CCC(CNCc2cccc(-c3cc[nH]n3)n2)CC1 |  |  |  |
| 37.2 |  |  |  | CC1(CNCc2cccc(-n3cccn3)n2)CCN(C(=O)c2ccc(Cl)c(Cl)c2)CC1 |  |  |  |
|  | 12.6 |  |  | CNc1cccc(CNCC2(F)CCN(C(=O)c3ccc(F)c(Cl)c3)CC2)n1 | 0.32 | 0.11 |  |
|  | 3.72 |  |  | Cc1ccc(CNCC2(F)CCN(C(=O)c3ccc(F)c(Cl)c3)CC2)nc1N(C)C | 0.08 | 0.04 |  |
| 0.2 | 10.7 | 309 | -6.35 | O=C(c1ccc(Cl)c(Cl)c1)N1CCC(F)(CNCc2cccc(N3CCC3)n2)CC1 | 0.45 | 0.32 | 0.45 |
| 0.468 | 47.9 |  |  | Cc1ccc(N(C)C)nc1CNCC1(F)CCN(C(=O)c2ccc(F)c(Cl)c2)CC1 | 1.3 | 0.63 |  |
|  | 5.01 |  |  | O=C(c1ccc(Cl)c(Cl)c1)N1CCC(CNCc2cccc(-c3nccs3)n2)CC1 |  |  |  |
| 0.794 | 22.9 | 3390 | -6.26 | O=C(c1ccc(Cl)c(Cl)c1)N1CCC(F)(CNCc2cccc(-c3nccs3)n2)CC1 | 1.3 | 0.45 | 0.89 |
|  | 0.724 |  |  | O=C(c1ccc(F)c(Cl)c1)N1CCC(F)(CNCc2cccc(-c3cc[nH]n3)n2)CC1 | 0.32 | 0.32 |  |
| 5.13 |  |  |  | O=C(c1ccc(Cl)c(Cl)c1)N1CCC(F)(CNCc2ccccn2)CC1 |  | 0.11 |  |
|  | 2.95 |  | -6.76 | CN(C)c1cccc(CNCC2(F)CCN(C(=O)c3ccc(Cl)c(Cl)c3)CC2)n1 | 0.32 | 0.62 | 0.45 |
| 0.148 | 8.32 |  |  | CCNc1nc(CNCC2(F)CCN(C(=O)c3ccc(F)c(Cl)c3)CC2)ccc1C | 0.45 | 0.08 |  |
|  | 20.9 |  |  | Cc1ccc(CNCC2(F)CCN(C(=O)c3ccc(Cl)c(Cl)c3)CC2)nc1 | 0.62 |  |  |
|  |  |  |  | Cc1ccc(CNCC2(F)CCN(C(=O)c3ccc(F)c(Cl)c3)CC2)nc1 [BEFIRADOL] | 0.11 | 0.08 |  |

Source: ChEMBL document CHEMBL1132173, “Novel derivatives of 2-pyridinemethylamine as selective, potent, and orally active agonists at 5-HT1A receptors” (J Med Chem, 1999)
